Activity calls are given as the source filed them. The rule behind the calls is not given here.
How the values were obtained:
[1] = tested on: Pseudomonas aeruginosa; assay: Anti-biofilm activity against Pseudomonas aeruginosa PAO1 at 50 uM after 24 hrs by crystal violet staining based assay relative to control; format: functional
Outline: (§1)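 PAO1 grown overnight in LB, then diluted in ABTGC medium (B-medium with 0.1% MgCl₂, 0.1% CaCl₂, 0.1% FeCl₃, plus 10% A10, 0.2% glucose, 0.2% casamino acids) and mixed with compound. Static 24 h at 37 °C. Wells PBS-washed, MeOH-fixed 20 min, stained 20 min with 0.1% w/v crystal violet, then dissolved in 33% AcOH.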

[2] = tested on: Pseudomonas aeruginosa; assay: Anti-biofilm activity against Pseudomonas aeruginosa PAO1 at 1 to 50 uM after 24 hrs by crystal violet staining based assay relative to control; format: functional; outline: as §1
[3] = tested on: Pseudomonas aeruginosa; assay: Anti-biofilm activity against Pseudomonas aeruginosa PAO1 after 24 hrs by crystal violet staining based assay; format: functional, organism-based; outline: as §1
[4] = tested on: Pseudomonas aeruginosa; assay: Toxicity in Pseudomonas aeruginosa PAO1 assessed as growth inhibition at 1 to 50 uM after 2 to 16 hrs; format: organism-based; conditions: in vivo
[5] = tested on: Pseudomonas aeruginosa; assay: Toxicity in Pseudomonas aeruginosa PAO1 harboring mini-ctx-lacZ assessed as effect on beta-galactosidase activity at 2.5 to 50 uM beta-galactosidase reporter gene assay; format: organism-based; conditions: in vivo
[6] = biological target: T1, Anthranilate--CoA ligase (Pseudomonas aeruginosa (strain ATCC 15692 / DSM 22644 / CIP 104116 /JCM 14847 / LMG 12228 / 1C / PRS 101 / PAO1)) (UniProt Q9I4X3); assay: Inhibition of pqsA quorum sensing system in Pseudomonas aeruginosa PAO1 harboring mini-ctx-pqsA-lacZ after 24 hrs by beta-galactosidase reporter gene assay
T1 sequence (whole entry): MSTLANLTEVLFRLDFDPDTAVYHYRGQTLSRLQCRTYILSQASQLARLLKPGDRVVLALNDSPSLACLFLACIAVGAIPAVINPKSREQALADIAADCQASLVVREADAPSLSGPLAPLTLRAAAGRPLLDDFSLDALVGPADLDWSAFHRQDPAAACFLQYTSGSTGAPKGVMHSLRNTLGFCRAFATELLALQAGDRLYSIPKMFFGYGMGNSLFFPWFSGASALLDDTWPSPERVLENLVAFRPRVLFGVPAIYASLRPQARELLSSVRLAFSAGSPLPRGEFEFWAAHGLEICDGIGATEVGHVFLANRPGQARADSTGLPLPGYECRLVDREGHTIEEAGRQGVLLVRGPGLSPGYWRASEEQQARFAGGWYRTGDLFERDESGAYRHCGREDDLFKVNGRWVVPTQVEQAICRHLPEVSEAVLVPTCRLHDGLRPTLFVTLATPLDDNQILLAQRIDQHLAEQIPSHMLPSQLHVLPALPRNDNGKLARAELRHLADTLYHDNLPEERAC

[7] = biological target: 3-(3-hydroxydecanoyloxy)decanoate synthase (Pseudomonas aeruginosa (strain ATCC 15692 / PAO1 / 1C / PRS 101 / LMG12228)) (UniProt Q51559); assay: Inhibition of RhlA quorum sensing system in Pseudomonas aeruginosa PAO1 assessed as reduction in rhamnolipid production at 10 to 50 uM after 20 hrs
Outline: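 Rhamnolipid by orcinol method: overnight PAO1 diluted in phosphate minimal medium with 0.6% glycerol, 5 mL cultures shaken at 37 °C for 20 h with compound at various concentrations; DMSO control. Cultures centrifuged 12000g, 4 °C, 5 min; orcinol reaction at 80 °C for 30 min. A421 divided by final OD600.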

[8] = biological target: Elastase (Pseudomonas aeruginosa (strain ATCC 15692 / PAO1 / 1C / PRS 101 / LMG12228)) (UniProt P14756); assay: Inhibition of lasB quorum sensing system in Pseudomonas aeruginosa PAO1 assessed as reduction in elastase release at 10 uM after 24 hrs relative to control
Outline: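 Elastase: overnight wild-type PAO1 diluted in ABTGC medium to OD600 0.01 and grown 24 h at 37 °C with shaking at 200 rpm. Supernatant elastase measured by a fluorogenic elastase kit. PAO1ΔlasIΔrhlI served as blank; DMSO as control.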

[9] = biological target: T1, Anthranilate--CoA ligase (Pseudomonas aeruginosa (strain ATCC 15692 / DSM 22644 / CIP 104116 /JCM 14847 / LMG 12228 / 1C / PRS 101 / PAO1)); assay: Inhibition of pqsA quorum sensing system in Pseudomonas aeruginosa PAO1 assessed as reduction in pyocyanin release at 10 uM after 20 hrs relative to control
Outline: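 Pyocyanin: overnight PAO1 diluted in LB to OD600 0.01; 20 mL cultures shaken at 37 °C for 20 h. Centrifuged at 1500g for 10 min; supernatant absorbance read at 695 nm. PAO1ΔlasIΔrhlI served as blank; DMSO as control.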

[10] = biological target: Elastase (Pseudomonas aeruginosa (strain ATCC 15692 / PAO1 / 1C / PRS 101 / LMG12228)) (UniProt P14756); assay: Inhibition of lasB quorum sensing system in Pseudomonas aeruginosa PAO1 harboring mini-ctx-lasB-lacZ at 50 uM in presence of ODdHL by beta-galactosidase reporter gene assay
Outline: (§2)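 Competition: overnight lasB-lacZ or pqsA-lacZ reporter cultures diluted in ABTGC medium to OD600 0.01. Compound at 50 μM added with ODdHL (lasB) or PQS (pqsA) at final 50, 20, 10 or 0 μM. β-galactosidase measured when OD600 reached 1.0. DMSO control; triplicate.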

[11] = biological target: T1, Anthranilate--CoA ligase (Pseudomonas aeruginosa (strain ATCC 15692 / DSM 22644 / CIP 104116 /JCM 14847 / LMG 12228 / 1C / PRS 101 / PAO1)); assay: Inhibition of pqsA quorum sensing system in Pseudomonas aeruginosa PAO1 harboring mini-ctx-pqsA-lacZ at 50 uM in presence of PQS by beta-galactosidase reporter gene assay; outline: as §2
[12] = biological target: Elastase (Pseudomonas aeruginosa (strain ATCC 15692 / PAO1 / 1C / PRS 101 / LMG12228)) (UniProt P14756); assay: Inhibition of lasB quorum sensing system in Pseudomonas aeruginosa PAO1 harboring mini-ctx-lasB-lacZ after 6 hrs by beta-galactosidase reporter gene assay
[13] = biological target: 3-(3-hydroxydecanoyloxy)decanoate synthase (Pseudomonas aeruginosa (strain ATCC 15692 / PAO1 / 1C / PRS 101 / LMG12228)) (UniProt Q51559); assay: Inhibition of RhlA quorum sensing system in Pseudomonas aeruginosa PAO1 harboring mini-ctx-RhlA-lacZ at 50 uM after 6 hrs by beta-galactosidase reporter gene assay
[14] = biological target: 3-(3-hydroxydecanoyloxy)decanoate synthase (Pseudomonas aeruginosa (strain ATCC 15692 / PAO1 / 1C / PRS 101 / LMG12228)) (UniProt Q51559); assay: Inhibition of RhlA quorum sensing system in Pseudomonas aeruginosa PAO1 harboring mini-ctx-RhlA-lacZ at 2.5 to 20 uM after 6 hrs by beta-galactosidase reporter gene assay

Sequence of Elastase (Pseudomonas aeruginosa (strain ATCC 15692 / PAO1 / 1C / PRS 101 / LMG12228)) (P14756 198-498 limits assumed): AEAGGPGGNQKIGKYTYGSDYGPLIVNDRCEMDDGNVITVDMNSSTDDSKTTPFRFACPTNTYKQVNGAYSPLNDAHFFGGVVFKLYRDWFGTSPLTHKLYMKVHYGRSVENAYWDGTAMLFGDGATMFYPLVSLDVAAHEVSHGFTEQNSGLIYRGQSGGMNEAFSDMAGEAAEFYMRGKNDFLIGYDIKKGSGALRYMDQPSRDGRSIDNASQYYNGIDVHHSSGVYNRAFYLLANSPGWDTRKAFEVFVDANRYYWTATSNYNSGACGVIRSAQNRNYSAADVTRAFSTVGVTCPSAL

Compound | Activity [1] [%] | other results
COc1cc(CCc2ccccc2)c(C=O)c(OC(C)=O)c1CC=C(C)C | -32.1 | –
COc1cc(CCc2ccccc2)c(C(=O)O)c(O)c1C/C=C(\C)CCC=C(C)C | 50.3 | Activity [2]: 20 - 50%; Activity [3]: Dose-dependent effect; growth inhibition (GI) [4]: Non-Toxic; Activity [5]: Non-Toxic; inhibition [6]: Dose-dependent effect; inhibition [7]: inactive; inhibition [8]: 50%; inhibition [9]: 50%; inhibition [10]: inactive; inhibition [11]: inactive; inhibition [12]: Dose-dependent effect; inhibition [13]: Active; inhibition [14]: inactive
COc1cc(/C=C/c2ccccc2)c(C=O)c(OC(C)=O)c1CC=C(C)C | -12.5 | –
COc1cc(CCc2ccccc2)c(C=O)c(O)c1CC=C(C)C | 26.9 | –
COc1cc(CCc2ccccc2)c(C=O)c(O)c1C/C=C(\C)CCC=C(C)C | 53.1 | –
COc1cc(CCc2ccccc2)c(C(=O)O)c(O)c1CC=C(C)C [AMORFRUTIN A] | -31.3 | –
COc1cc(/C=C/c2ccccc2)c(C(=O)O)c(OC(C)=O)c1CC=C(C)C | -24.4 | –
COc1cc(/C=C/c2ccccc2)c(C=O)c(O)c1CC=C(C)C | 42.4 | –
COc1cc(CCc2ccccc2)c(C(=O)O)c(OC(C)=O)c1C/C=C(\C)CCC=C(C)C | -32.9 | –
COc1cc(CCc2ccccc2)c(C(=O)O)c(OC(C)=O)c1CC=C(C)C | 36.9 | –
COc1cc(/C=C/c2ccccc2)c(C=O)c(OCC=C(C)C)c1 | -14.3 | –
COc1cc(/C=C/c2ccccc2)c(C(=O)O)c(O)c1CC=C(C)C | -41 | –
COc1cc(CCc2ccccc2)c(C=O)c(OC(C)=O)c1C/C=C(\C)CCC=C(C)C | 24.7 | –
